According to ChEMBL document CHEMBL1125386, “Small atrial natriuretic peptide analogues: design, synthesis, and structural requirements for guanylate cyclase activation” (J Med Chem, 1992):
Where a SMILES comes first, the peptide text is derived from it.

What was measured:
[1] = species on record: Oryctolagus cuniculus; assay: Compound was evaluated for the intrinsic vasorelaxation (i.vr) in a standard tissue bath preparation using rabbit aortic rings precontracted with histamine; type: functional, Aorta
Outline: (§1)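 Rabbit aortic rings (4–5 mm) in Krebs-Henseleit buffer, gassed 95:5 O2/CO2, pH 7.4, isometric tension, baseline 2 g held 2 h. Rings contracted with 3 μM histamine, then six cumulative half-log peptide increments over 90 min, range 10⁻⁸ to 10⁻⁴ M. Triplicate determinations.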

[2] = (§2) In vitro Biological half-life in crude homogenate of rabbit renal cortex; type: ADME, Oryctolagus cuniculus
[3] = species on record: Oryctolagus cuniculus; assay: In vitro vasorelaxant potency at dose 10 e -8 to 10 e-4 M using rabbit aortic rings precontracted with histamine; type: functional; details: Aorta; outline: as §1
[4] = tested on: Atrial natriuretic peptide receptor 1 (Oryctolagus cuniculus); assay: Binding affinity towards the low-affinity site atrionatriuretic peptide receptor 1 of rabbit adrenal membrane
[5] = as §2; type: ADME, tissue-based, Oryctolagus cuniculus

**Q.** With H-FGGRIDRI-OH as the compound, how does the Intrinsic vasorelaxation [1] read?
**A.** Its Intrinsic vasorelaxation is 0.57 fraction of rANP max.

**Q.** With `CC[C@H](C)[C@@H]1NC(=O)[C@H](CCCN=C(N)N)NC(=O)CNC(=O)CNC(=O)[C@H](Cc2ccccc2)NC(=O)[C@@H](NC(=O)[C@H](CO)NC(=O)[C@@H](N)CO)CSSC[C@@H](C(=O)O)NC(=O)[C@H](CCCN=C(N)N)NC(=O)[C@H](Cc2ccccc2)NC(=O)[C@H]([C@@H](C)CC)NC(=O)[C@H](CCCN=C(N)N)NC(=O)[C@H](CC(=O)O)NC1=O` as the compound, how does the half-life [2] read?
**A.** Its half-life is < 2 min.

**Q.** What about the EC50 [3] of the same compound?
**A.** Its EC50 is 2000 nM.

**Q.** Which Intrinsic vasorelaxation [1] does the source give for H-RIDRIG-OH here?
**A.** The Intrinsic vasorelaxation was 0.7 fraction of rANP max.

**Q.** With `CC[C@H](C)[C@@H]1NC(=O)[C@@H](CCCN=C(N)N)NC(=O)CNC(=O)CNC(=O)[C@@H](Cc2ccccc2)NC(=O)C(C(C)C)NC(=O)[C@H](NC(=O)[C@H](CO)NC(=O)[C@@H](N)CO)CSSC[C@H](C(=O)N[C@H](Cc2ccccc2)C(=O)N[C@H](CCCN=C(N)N)C(=O)O)NC(=O)[C@@H]([C@@H](C)CC)NC(=O)[C@H](CCCN=C(N)N)NC(=O)[C@@H](CC(=O)O)NC1=O` (stereo in doubt) as the compound, how does the KL [4] read?
**A.** The KL was 130 nM.

**Q.** What about the EC50 [3] of the same compound?
**A.** Its EC50 is 24 nM.

**Q.** Which half-life [5] does the source give for `CC[C@H](C)[C@@H]1NC(=O)[C@@H](CCCN=C(N)N)NC(=O)CNC(=O)CNC(=O)[C@@H](Cc2ccccc2)NC(=O)C(C)NC(=O)[C@H](NC(=O)[C@H](CO)NC(=O)[C@@H](N)CO)CSSC[C@H](C(=O)N[C@H](Cc2ccccc2)C(=O)N[C@H](CCCN=C(N)N)C(=O)O)NC(=O)[C@@H]([C@@H](C)CC)NC(=O)[C@H](CCCN=C(N)N)NC(=O)[C@@H](CC(=O)O)NC1=O` (stereo in doubt) here?
**A.** The half-life was 5.3 min.

**Q.** What about the KL [4] of the same compound?
**A.** The KL was 710 nM.

**Q.** And the EC50 [3]?
**A.** The EC50 was 360 nM.

**Q.** For H-SSCFGGR-OH, which Intrinsic vasorelaxation [1] is on record?
**A.** The Intrinsic vasorelaxation was 0 fraction of rANP max.

**Q.** With `CC[C@H](C)[C@@H]1NC(=O)[C@H](CCCN=C(N)N)NC(=O)CNC(=O)CNC(=O)[C@H](Cc2ccccc2)NC(=O)CNC(=O)[C@@H](NC(=O)[C@H](CO)NC(=O)[C@@H](N)CO)CSSC[C@@H](C(=O)N[C@@H](Cc2ccccc2)C(=O)N[C@@H](CCCN=C(N)N)C(=O)O)NC(=O)[C@H]([C@@H](C)CC)NC(=O)[C@H](CCCN=C(N)N)NC(=O)[C@H](CC(=O)O)NC1=O` as the compound, how does the half-life [5] read?
**A.** Its half-life is 3.2 min.

**Q.** And the EC50 [3]?
**A.** The EC50 was 120 nM.

**Q.** With H-SSCFG-OH as the compound, how does the Intrinsic vasorelaxation [1] read?
**A.** The Intrinsic vasorelaxation was 0.03 fraction of rANP max.

**Q.** For `NC(=O)C[C@H](N)C(=O)N[C@@H](CO)C(=O)N[C@@H](Cc1ccccc1)C(=O)N[C@@H](CCCN=C(N)N)C(=O)O` (H-NSFR-OH), which Intrinsic vasorelaxation [1] is on record?
**A.** Its Intrinsic vasorelaxation is 0.16 fraction of rANP max.

**Q.** What does the source list for `CC[C@H](C)[C@@H]1NC(=O)[C@H](CCCN=C(N)N)NC(=O)CNC(=O)CNC(=O)[C@@H](Cc2ccccc2)NC(=O)[C@@H](NC(=O)[C@H](CO)NC(=O)[C@@H](N)CO)CSSC[C@@H](C(=O)N[C@@H](Cc2ccccc2)C(=O)N[C@@H](CCCN=C(N)N)C(=O)O)NC(=O)[C@H]([C@@H](C)CC)NC(=O)[C@H](CCCN=C(N)N)NC(=O)[C@H](CC(=O)O)NC1=O`?
**A.** half-life [5]: 5.8 min; EC50 [3]: > 10000 nM

**Q.** What does the source list for `CC[C@H](C)[C@@H]1NC(=O)[C@H](CCCN=C(N)N)NC(=O)CNC(=O)CNC(=O)[C@H](Cc2ccccc2)NC(=O)[C@@H](NC(=O)[C@H](CO)NC(=O)[C@@H](N)CO)CSSC[C@@H](C(=O)N[C@@H](Cc2ccccc2)C(=O)N[C@@H](CCCN=C(N)N)C(=O)O)NC(=O)[C@H]([C@@H](C)CC)NC(=O)[C@H](CCCN=C(N)N)NC(=O)[C@H](CC(=O)O)NC1=O`?
**A.** half-life [5]: 4.7 min; EC50 [3]: 3000 nM
